Laboratory results from ChEMBL document CHEMBL4190254, “Synthesis of sulfamoylbenzamide derivatives as HBV capsid assembly effector” (Eur J Med Chem, 2017).

Columns and labels:
[1] = test system: Vero; test: Cytotoxicity against African green monkey Vero cells by CellTiter 96 non-radioactive cell proliferation colorimetric assay; assay type: cell-based; conditions: chlorocebus sabaeus, vero
Procedure, shortened: (§1)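 A CellTiter 96 colorimetric cell proliferation read-out was used in primary human PBM cells, CEM, Vero and HepG2 cells. CC50 is the concentration that inhibits cell growth by 50%.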

[2] = test system: HepG2; test: Cytotoxicity against human HepG2 cells by CellTiter 96 non-radioactive cell proliferation colorimetric assay; assay type: cell-based; procedure, shortened: as §1
[3] = test system: Hepatitis B virus; test: Antiviral activity against HBV infected in human HepAD38 cells assessed as reduction in viral replication by RT-PCR method; assay type: functional, organism-based
Procedure, shortened: (§2)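 HBV DNA replication in HepAD38 cells was quantified by RT-PCR following an earlier published method, with data relative to the untreated control. EC50 (50% inhibition of HBV DNA replication) was derived by linear regression. Values are the mean ± SD of two or three replicates from 2 independent experiments.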

[4] = test system: CCRF-CEM; test: Cytotoxicity against human CEM cells by CellTiter 96 non-radioactive cell proliferation colorimetric assay; assay type: cell-based; conditions: ccrf-cem; procedure, shortened: as §1
[5] = test system: PBMC; test: Cytotoxicity against human PBMC by CellTiter 96 non-radioactive cell proliferation colorimetric assay; assay type: cell-based; procedure, shortened: as §1
[6] = test system: Hepatitis B virus; test: Antiviral activity against HBV infected in human HepAD38 cells assessed as inhibition of viral replication at 10 uM by RT-PCR method relative to control; assay type: functional
Procedure, shortened: (§3)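 HBV DNA replication in HepAD38 cells was quantified by RT-PCR following an earlier published method. Each compound was tested at a single 10 μM concentration. Results are % inhibition ± SD relative to the untreated control.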

[7] = test system: Hepatitis B virus; test: Antiviral activity against HBV infected in human HepAD38 cells assessed as reduction in intracellular viral DNA level at 10 uM by RT-PCR method relative to control; assay type: functional; set-up: scale not given: the % may be the effect or the level left
Procedure, shortened: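 HepAD38 cells; intracellular HBV DNA quantified by RT-PCR, expressed relative to untreated control; single-point inhibition given as percent at 10 μM, mean ± SD of two or three replicates from 2 independent experiments.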

[8] = test system: Hepatitis B virus; test: Antiviral activity against HBV infected in human HepAD38 cells assessed as reduction in intracellular viral DNA level by RT-PCR method; assay type: functional, organism-based; procedure, shortened: as §2
[9] = test system: Hepatitis B virus; test: Antiviral activity against HBV infected in human HepAD38 cells assessed as reduction in extracellular viral DNA level by RT-PCR method; assay type: functional, organism-based; procedure, shortened: as §2
[10] = target: Core antigen (Hepatitis B virus, UniProt Q03732); test: (§4) Inhibition of capsid in HBV infected in human HepAD38 cells assessed as reduction in tetracycline-induced cccDNA formation by measuring reduction in HBe antigen secretion after 14 days by ELISA; assay type: cell-based
Chain of Core antigen (Q03732 whole entry): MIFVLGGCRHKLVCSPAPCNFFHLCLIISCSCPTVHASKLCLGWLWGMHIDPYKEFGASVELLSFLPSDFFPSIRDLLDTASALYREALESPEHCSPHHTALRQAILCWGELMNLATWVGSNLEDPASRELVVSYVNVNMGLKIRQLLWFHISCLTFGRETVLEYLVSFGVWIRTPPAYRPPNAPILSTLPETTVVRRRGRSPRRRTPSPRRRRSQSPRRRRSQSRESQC
Procedure, shortened: (§5)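 HepAD38 cells, collagen-coated wells, DMEM/F12 with 10% heat-inactivated FBS. Tetracycline withdrawn 7 days to allow DNA synthesis and cccDNA formation; at day 7 tetracycline (0.3 μg/ml) plus compound re-added. Compound at 10 μM or 0.001–10 μM, medium and compound replenished every 5 days. Day-14 supernatant HBeAg by ELISA; EC50 by linear regression.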

[11] = target: Core antigen (Hepatitis B virus) (UniProt Q03732); test: Inhibition of capsid in HBV infected in human HepAD38 cells assessed as reduction in cccDNA formation by measuring reduction in HBe antigen secretion at 10 uM after 14 days by ELISA relative to control; assay type: cell-based; procedure, shortened: as §5
Chain of Core antigen (Hepatitis B virus) (Q03732 as listed by the source): as the sequence (Q03732 whole entry) above

[12] = test system: Hepatitis B virus; test: Antiviral activity against HBV infected in human HepAD38 cells assessed as reduction in extracellular viral DNA level at 10 uM by RT-PCR method relative to control; assay type: functional; set-up: scale not given: the % may be the effect or the level left; procedure, shortened: as §3
[13] = target: Core antigen (Hepatitis B virus) (UniProt Q03732); test: as §4; assay type: cell-based; procedure, shortened: as §5

| EC50 [3] | EC90 [3] | Structure (SMILES) | CC50 [1] | CC50 [2] | CC50 [4] | CC50 [5] | inhibition at 10 µM [6] | Activity [7] | EC50 [8] | EC90 [8] | EC50 [9] | EC90 [9] | EC50 [10] | inhibition [11] | Activity [12] | EC90 [13] |
| --- | --- | --- | --- | --- | --- | --- | --- | --- | --- | --- | --- | --- | --- | --- | --- | --- |
| > 10 µM | – | CC(C)OC(=O)[C@H](C)NS(=O)(=O)c1ccc(F)c(C(=O)Nc2ccc(F)c(F)c2)c1 | 13.1 µM | 45.5 µM | 31.1 µM | > 100 µM | – | – | – | – | – | – | – | – | – | – |
| 6.7 µM | > 10 µM | O=C(Nc1ccc(F)c(F)c1)c1cc(S(=O)(=O)N2CCC(F)(F)C2)ccc1F | 21.3 µM | > 100 µM | 4.8 µM | > 100 µM | 83% | – | – | – | – | – | – | – | – | – |
| 7.7 µM | 9.3 µM | CC(NS(=O)(=O)c1ccc(F)c(C(=O)Nc2ccc(F)c(F)c2)c1)c1ccccc1 (stereo not drawn) | 68 µM | > 100 µM | 3.6 µM | > 100 µM | – | – | – | – | – | – | – | – | – | – |
| > 10 µM | – | CN(C1CCCC1)S(=O)(=O)c1ccc2c(c1)C(=O)N(c1ccc(F)c(F)c1)CCC2 | > 100 µM | > 100 µM | > 100 µM | > 100 µM | – | – | – | – | – | – | – | – | – | – |
| > 10 µM | – | O=C(Nc1ccc(F)c(F)c1)c1cc(S(=O)(=O)NS(=O)(=O)C2CC2)ccc1F | > 100 µM | > 100 µM | > 100 µM | > 100 µM | – | – | – | – | – | – | – | – | – | – |
| 9.2 µM | > 10 µM | O=C(Nc1ccc(F)c(F)c1)c1cc(S(=O)(=O)N2CC(F)(F)C(F)(F)C2)ccc1F | 9 µM | > 100 µM | ≤ 1 µM | > 100 µM | 59% | – | – | – | – | – | – | – | – | – |
| 4.5 µM | 9.4 µM | O=C(Nc1ccc(F)c(F)c1)c1cc(S(=O)(=O)N2CCC(F)(F)CC2)ccc1F | > 100 µM | > 100 µM | 10.3 µM | > 100 µM | – | – | – | – | – | – | – | – | – | – |
| > 10 µM | – | CN(C1CCCC1)S(=O)(=O)c1ccc2c(c1)C(=O)N(c1ccc(F)c(F)c1)CC2 | > 100 µM | > 100 µM | 36 µM | 71.2 µM | – | – | – | – | – | – | – | – | – | – |
| 3.2 µM | 8.9 µM | O=C(Nc1ccc(F)c(F)c1)c1cc(S(=O)(=O)NC2CC2)ccc1F | 79.2 µM | 62.3 µM | 13.6 µM | 30.1 µM | – | – | – | – | – | – | – | – | – | – |
| – | – | C=C1[C@H](CO)[C@@H](O)C[C@@H]1n1cnc2c(=O)[nH]c(N)nc21.O | – | – | – | – | – | 53% | ≤ 0.0001 µM | 0.009 µM | 0.0007 µM | 0.1 µM | > 10 µM | < 1% | – | – |
| > 10 µM | – | O=C1c2cc(S(=O)(=O)NC3CCCC3)ccc2CCN1c1ccc(F)c(F)c1 | > 100 µM | > 100 µM | > 100 µM | > 100 µM | – | – | – | – | – | – | – | – | – | – |
| ≥ 10 µM | – | O=C(Nc1cc(S(=O)(=O)NC2CCCC2)ccc1F)c1ccc(F)c(F)c1 | 87.5 µM | > 100 µM | 13.6 µM | 81 µM | – | – | – | – | – | – | – | – | – | – |
| > 10 µM | – | COC(=O)[C@H](Cc1ccccc1)NS(=O)(=O)c1ccc(F)c(C(=O)Nc2ccc(F)c(F)c2)c1 | > 100 µM | 76.8 µM | 31.6 µM | > 100 µM | – | – | – | – | – | – | – | – | – | – |
| > 10 µM | – | O=C(NC1(c2ccc(F)c(F)c2)CC1)c1cc(S(=O)(=O)NC2CCCC2)ccc1F | 12.7 µM | > 100 µM | > 100 µM | > 100 µM | – | – | – | – | – | – | – | – | – | – |

| Structure (SMILES) | EC50 [3] | EC90 [3] | CC50 [1] | CC50 [2] | CC50 [4] | CC50 [5] | inhibition at 10 µM [6] | Activity [7] | EC50 [8] | EC90 [8] | EC50 [9] | EC90 [9] | EC50 [10] | inhibition [11] | Activity [12] | EC90 [13] |
| --- | --- | --- | --- | --- | --- | --- | --- | --- | --- | --- | --- | --- | --- | --- | --- | --- |
| O=C(Nc1ccc(F)c(F)c1)c1cc(NS(=O)(=O)C2CC2)ccc1F | 6.9 µM | > 10 µM | 30.7 µM | 61.8 µM | 11.8 µM | 39.2 µM | – | – | 0.8 µM | 8.1 µM | 6.9 µM | > 10 µM | 5.5 µM | 61% | 76% | > 10 µM |
